Only some compounds are listed: those with a hit (about 2.3% of all), similar ones and a draw of the others.
TRPC6 inh: mouse TRPC6 channel inhibition. Q61143. HEK293-TRPC6, membrane potential dye, ACh-evoked depolarization; hits give low values. B-score at 10 µM. 1.1% of 310,000 active. AID 2553;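 active means B-score under library mean minus 3 SD, initial fluorescence not abnormally high, positive integrated signal ratio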;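 further: B-score derived from integrated fluorescence ratio over the kinetic read; more negative B-score means stronger inhibition of depolarization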
Target sequence (Q61143 whole entry, looked up): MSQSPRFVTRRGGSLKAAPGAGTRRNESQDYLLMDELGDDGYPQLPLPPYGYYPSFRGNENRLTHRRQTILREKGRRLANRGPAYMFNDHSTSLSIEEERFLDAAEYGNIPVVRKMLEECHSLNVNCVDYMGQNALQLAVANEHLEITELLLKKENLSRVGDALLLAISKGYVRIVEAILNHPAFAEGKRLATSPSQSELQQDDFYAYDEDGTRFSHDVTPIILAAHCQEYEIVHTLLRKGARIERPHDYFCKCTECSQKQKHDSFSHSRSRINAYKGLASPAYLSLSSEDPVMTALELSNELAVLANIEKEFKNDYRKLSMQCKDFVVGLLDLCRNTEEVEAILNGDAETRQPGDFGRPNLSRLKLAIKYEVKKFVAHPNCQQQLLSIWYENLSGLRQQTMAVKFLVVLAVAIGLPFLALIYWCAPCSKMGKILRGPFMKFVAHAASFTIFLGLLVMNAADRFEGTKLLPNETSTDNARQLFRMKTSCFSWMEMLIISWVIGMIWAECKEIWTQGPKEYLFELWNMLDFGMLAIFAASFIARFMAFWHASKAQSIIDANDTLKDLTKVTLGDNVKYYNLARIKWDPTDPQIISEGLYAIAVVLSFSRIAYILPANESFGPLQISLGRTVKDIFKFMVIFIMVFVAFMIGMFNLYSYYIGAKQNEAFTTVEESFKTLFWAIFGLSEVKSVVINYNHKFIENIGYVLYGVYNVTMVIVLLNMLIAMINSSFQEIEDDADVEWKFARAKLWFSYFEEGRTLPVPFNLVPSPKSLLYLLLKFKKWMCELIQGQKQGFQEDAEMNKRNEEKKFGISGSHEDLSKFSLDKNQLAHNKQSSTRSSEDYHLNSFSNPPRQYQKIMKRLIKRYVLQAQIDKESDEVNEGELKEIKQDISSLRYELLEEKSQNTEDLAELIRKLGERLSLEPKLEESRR
TRPC4 potent: allosterically enhances the mouse TRPC4 cation channel; Q9QUQ5; AID 2227; 0.42% of 310,000 active; HEK293 TRPC4beta/mu-opioid, DAMGO EC20, Fluo-4 Ca2+ flux; hits give high values; B-score at 10 µM;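 active means B-score of calcium response area above 5 SD of library B-scores, with initial fluorescence ratio within 5 SD of library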
TRPC4 agonist: opens the mouse TRPC4 cation channel; HEK293 TRPC4beta/mu-opioid, Fluo4 calcium fluorescence; hits give high values; AID 2237; B-score at 10 µM; Q9QUQ5; 0.49% of 310,000 active;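 active means B-score above 5 SD of library B-scores, and initial fluorescence ratio not above library mean plus 5 SD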;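 further: positive B-score marks a calcium rise read as TRPC4 activation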
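System – HEK293 cells stably co-expressing mouse TRPC4beta and mu-opioid receptor · Signal – Fluo4 calcium-sensitive dye fluorescence, kinetic, 1 Hz baseline · Benchmarks – buffer (low) and maximal DAMGO (high) · Read-out – B score of integrated fluorescence ratio per well · Incubation – dye loading 45 min room temperature, 110 s kinetic read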
TRPC4 inh: inhibitors of mouse TRPC4 channel; Q9QUQ5; HEK293 TRPC4beta/mu-opioid, DAMGO-evoked Fluo4 calcium flux; hits give low values; B-score at 10 µM; 0.39% of 300,000 active;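 active means B-score over 3 SD under the library average, no early fluorescence shift, positive overall ratio signal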
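Assay system: TRPC4beta/mu-opioid receptor HEK293 cell line; compound dosing: single concentration per test compound; detection: Fluo4 Ca2+ flux fluorescence; evaluation: per-well B score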
TRPC6 activator: mouse TRPC6 channel activation; Q61143; B-score at 10 µM; 0.13% of 310,000 active; HEK293-TRPC6 membrane potential dye fluorescence; hits give high values;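 active means B-score of the integrated fluorescence ratio above library mean plus 3 SD, and starting fluorescence ratio within library mean plus 5 SD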;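 further: higher score means more depolarization so channel activation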
TRPC4 spec 2: second selectivity test of TRPC6 inhibitors: effect on mouse TRPC4 | inhibition, % at 10 µM | 42% of 920 active | HEK293 TRPC4/MOR, membrane potential dye fluorescence; channel activated by saturating DAMGO dose | shares compounds with TRPC6 inh | AID 2776;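 active means compounds whose fluorescence signal differed from control wells by over 3 SD, either direction, in both duplicate plates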
TRPC4 spec: mouse TRPC4 off-target activity of TRPC6 inhibitors; shares compounds with TRPC6 inh; HEK293 TRPC4/mu-opioid, membrane potential fluorescence; activity change, negative = inhibition, % at 10 µM; 61% of 920 active; AID 2777;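 active means rise or fall in signal beyond 3 SD of buffer-only wells in both replicate plates, either sign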;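 further: integrated kinetic ratio of fluorescence range over baseline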
HEK293 MPD ctr 2-1: second counter-screen for TRPC6 inhibitors: parental HEK293 cells; shares compounds with TRPC6 inh; parental HEK293 membrane potential dye fluorescence; maximal acetylcholine challenge after compound addition; signal change vs control, % at 10 µM; 31% of 920 active; AID 2779;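 active means membrane potential signal moving either way by over 3 SD of the maximum-effect control, in both duplicate plates, meaning non-specific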
HEK293 MPD ctr-1: counter-screen for TRPC6 inhibitors: effect in parental HEK293 cells; shares compounds with TRPC6 inh; parental HEK293 membrane potential dye fluorescence; membrane potential signal change, % at 10 µM; 60% of 920 active;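 active means membrane potential signal shifting up or down by more than 3 SD of buffer-only wells, on both duplicate plates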
HEK293 MPD ctr-2: checks TRPC6 modulator effects in parental HEK293 cells; shares compounds with TRPC6 inh; membrane potential dye fluorescence; membrane potential signal change, % at 10 µM; 51% of 2,400 active;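 active means membrane potential signal moves up or down beyond 5 SD from buffer-only wells, on both duplicate plates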
HEK293 MPD ctr 2-2: second check of TRPC6 modulator effects in parental HEK293 cells; shares compounds with TRPC6 inh; membrane potential dye fluorescence; after compound, maximal acetylcholine stimulation; inhibition, % at 10 µM; 14% of 2,400 active;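 active means membrane potential signal drops by more than 5 SD from the mean control signal, in both duplicate plates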
TRPC4 ctr mod: mouse TRPC4 off-target activity of TRPC6 modulators | AID 488927 | percent change from control (negative = decrease, positive = increase), % at 10 µM | shares compounds with TRPC6 inh | 69% of 2,400 active | HEK293 TRPC4/mu-opioid, membrane potential fluorescence;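 active means membrane potential signal moved up or down beyond 5 SD of buffer control wells, in both duplicate plates, actives on both sides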
TRPC4/MOR inh 2: second check of whether TRPC6 modulators also affect mouse TRPC4; AID 488928; shares compounds with TRPC6 inh; inhibition, % at 10 µM; 55% of 2,400 active; HEK293 TRPC4/mu-opioid, membrane potential dye fluorescence; stimulated with maximal-effect DAMGO;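 active means drop in membrane potential signal beyond 5 SD of the control wells in both duplicate plates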;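 further: TRPC4 counter screen for TRPC6 hits run under conditions tuned for TRPC6 not TRPC4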
TRPC6 block conf: mouse TRPC6 inhibitor confirmation; shares compounds with TRPC6 inh; HEK293-TRPC6, membrane potential dye, ACh-evoked depolarization; inhibition, % at 10 µM; 43% of 3,300 active; AID 488960;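 active means fluorescence ratio falls more than 5 SD below the full-stimulation control mean, in both duplicate runs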;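 further: integrated fluorescence ratio of peak minus minimum over baseline after agonist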
TRPC6 act confirm: confirmation of mouse TRPC6 activators | activation, % at 10 µM | shares compounds with TRPC6 inh | 11% of 2,800 active | HEK293-TRPC6 membrane potential dye fluorescence, FDSS | AID 488961;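 active means ratio signal rise beyond 5 SD above unstimulated control wells' mean, seen in both duplicate runs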
Large screens that a line does not name were inactive (follow-up assays come after a bar, where shown).

CCOC(=O)N1CCN(C(=O)c2ccccc2Oc2ccccc2)CC1	TRPC6 inh -6.1 | HEK293 MPD ctr-2 94% | HEK293 MPD ctr 2-2 inactive | TRPC4 ctr mod 26% | TRPC4/MOR inh 2 inactive | TRPC6 block conf 67%
CC(C)C(NC(=O)c1c(F)cccc1F)C(=O)NCC(c1ccccc1)N(C)C (centres undefined)	TRPC6 inh -5.08 | HEK293 MPD ctr-2 inactive | HEK293 MPD ctr 2-2 inactive | TRPC4 ctr mod 55.0% | TRPC4/MOR inh 2 58.0% | TRPC6 block conf inactive
CC(C)N(CC#CC(O)(c1ccccc1)c1ccccc1)C(C)C	TRPC6 inh -6.4 | HEK293 MPD ctr-2 115% | HEK293 MPD ctr 2-2 96% | TRPC4 ctr mod 22% | TRPC4/MOR inh 2 inactive | TRPC6 block conf 73%
Cc1cccc(-c2nsc(SCC(=O)Nc3nccs3)n2)c1	TRPC6 inh -5.7 | HEK293 MPD ctr-2 inactive | HEK293 MPD ctr 2-2 inactive | TRPC4 ctr mod inactive | TRPC4/MOR inh 2 inactive | TRPC6 block conf inactive | TRPC6 act confirm inactive
O=C(NNC1=C(C(=O)C(F)(F)F)CCC1)c1ccccc1O	TRPC6 inh -5.2 | HEK293 MPD ctr-2 inactive | HEK293 MPD ctr 2-2 inactive | TRPC4 ctr mod inactive | TRPC4/MOR inh 2 inactive | TRPC6 block conf 38% | TRPC6 act confirm inactive
COc1ccc(Oc2nc(-c3ccccn3)ncc2OC)cc1	none
CC(O)(C#CCN1CCCC1)c1ccccc1 (centres undefined)	none
COc1ccccc1N1CCN(Cc2cc(=O)c(OCC(=O)NC(C)C)co2)CC1	none
CCOC(=O)c1cnc2c(ccc3ccccc32)c1NCCCN(C)C	TRPC6 inh -6.4 | HEK293 MPD ctr-2 inactive | HEK293 MPD ctr 2-2 70% | TRPC4 ctr mod inactive | TRPC4/MOR inh 2 56% | TRPC6 block conf 48% | TRPC6 act confirm inactive
COc1ccc(NC(=O)CSCC(=O)N(C)CC(=O)Nc2ccc(Cl)c(C(F)(F)F)c2)cc1	none
COc1ccc(C(=O)Nc2nnc(SCC(=O)NCc3ccco3)s2)c(OC)c1	none
COc1cc(OC)c2c(-c3ccccc3)cc(=O)oc2c1C(CCN1CCCCC1)c1ccc(N(C)C)cc1 (centres undefined)	TRPC6 inh -6.2, TRPC4 agonist 116 | HEK293 MPD ctr-2 inactive | HEK293 MPD ctr 2-2 inactive | TRPC4 ctr mod 36% | TRPC4/MOR inh 2 104% | TRPC6 block conf 55% | TRPC6 act confirm inactive
CCOC(CCNC(=O)c1cc(-c2cccs2)nc2ccccc12)OCC	none
CC(C)(C)n1nnnc1C(c1ccccc1)N1CCc2ccccc2C1 (centres undefined)	TRPC6 inh -7.6 | TRPC4 spec 2 inactive | TRPC4 spec 12% | HEK293 MPD ctr 2-1 inactive | HEK293 MPD ctr-1 6.8% | TRPC6 block conf inactive | TRPC6 act confirm inactive
CCC(C)(C)n1nnnc1C(c1ccc2ncccc2c1)N1CCCC(C)C1 (centres undefined)	TRPC6 inh -7.2 | TRPC4 spec 2 inactive | TRPC4 spec 27% | HEK293 MPD ctr 2-1 inactive | HEK293 MPD ctr-1 16% | TRPC6 block conf inactive
Cc1cc(N)c(C)c([N+](=O)[O-])c1C	none
COc1cc2c(cc1OC)-c1cc(NCc3ccccn3)nc(=O)n1CC2	TRPC6 inh -5.4 | HEK293 MPD ctr-2 -196% | HEK293 MPD ctr 2-2 inactive | TRPC4 ctr mod -34% | TRPC4/MOR inh 2 inactive | TRPC6 block conf inactive | TRPC6 act confirm inactive
CN(Cc1c(F)cccc1Cl)C(=O)c1ccc(NS(=O)(=O)c2ccc3[nH]c(=O)[nH]c3c2)cc1	none
CS(=O)(=O)Nc1ccc(C2=NN(S(C)(=O)=O)C(c3ccc4c(c3)OCO4)C2)cc1 (centres undefined)	none
Cc1ccc(C)c(NC(=S)NCCN(C2CCCCC2)C2CCCC2)c1	TRPC6 inh -5.2 | HEK293 MPD ctr-2 172% | HEK293 MPD ctr 2-2 inactive | TRPC4 ctr mod 32% | TRPC4/MOR inh 2 48% | TRPC6 block conf inactive
CN(C)c1ccc(/C=C(/C(=O)c2ccc(Cl)cc2Cl)n2cncn2)cc1	TRPC6 inh -6.37, TRPC4 agonist 52, TRPC6 activator 49.3 | HEK293 MPD ctr-2 active | HEK293 MPD ctr 2-2 active | TRPC4 ctr mod 266.5% | TRPC4/MOR inh 2 inactive | TRPC6 block conf inactive | TRPC6 act confirm 487.0%
Cc1ccnc2c1ccc1ccccc12	TRPC6 inh -6.51 | HEK293 MPD ctr-2 inactive | HEK293 MPD ctr 2-2 inactive | TRPC4 ctr mod inactive | TRPC4/MOR inh 2 inactive | TRPC6 block conf inactive | TRPC6 act confirm inactive
C=CCn1c(SCC(=O)Nc2cc(C)on2)nc2c([nH]c3ccccc32)c1=O	none
O=C(CSC1=NS(=O)(=O)c2ccccc2N1)NCc1ccc(F)cc1	none
CC(C)Oc1cc(C(=O)NC2CCCCC2)c2ccccc2n1	none
COCCCNC(=S)N1CCCN(c2nc3cc(C)ccc3cc2C#N)CC1	TRPC6 inh -11 | TRPC4 spec 2 inactive | TRPC4 spec inactive | HEK293 MPD ctr 2-1 inactive | HEK293 MPD ctr-1 inactive | TRPC6 block conf 85%
Cn1cc(C(=O)N2CCN(c3ccccc3)CC2)c(=O)c2cc(S(=O)(=O)N3CCCC3)ccc21	none
C[C@H]1[C@@H](OC(=O)CCC(=O)O)O[C@@H]2OC3(C)CC[C@H]4[C@H](C)CC[C@@H]1[C@@]24OO3	none
Cc1ccc2c(c1)NC(=O)C(CC(=O)Nc1ccc(CN3CCC(C)CC3)cc1)O2 (centres undefined)	TRPC6 inh -8.5 | TRPC4 spec 2 inactive | TRPC4 spec inactive | HEK293 MPD ctr 2-1 -4.5% | HEK293 MPD ctr-1 inactive | TRPC6 block conf 79% | TRPC6 act confirm inactive
COC(=O)c1ccc(Cn2nc(-c3cc(C)ccc3C)ccc2=O)cc1	none

Bioassay records: PubChem, Johns Hopkins Ion Channel Center
